# Measurements as given in the RNAGym collection of RNA variant scans (doi:10.1126/science.aae0568).
# This sample holds only a part of the variants without activity.
# B1: tRNA (parent)
# chain: GUUCCGUUGGCGUAAUGGUAACGCGUCUCCCUCCUAAGGAGAAGACUGCGGGUUCGAGUCCCGUACGGAACG
# Variants of: B1
# Experiment: yeast fitness relative to wild type (ratio to wild type); higher = fitter; tRNA-Arg(CCU), competitive growth, 37 C, YPD
# In short: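 A pool of Saccharomyces cerevisiae strains, each with a tRNA-Arg(CCU) gene variant at the native genomic locus, was competed in YPD at 37°C for 24 hours across six parallel replicates. The variants had been chemically synthesised at a 3% per-site mutation rate over 69 sites, and gene amplicons before and after competition were read by 100-nucleotide paired-end sequencing. Darwinian fitness relative to wild type rested on changes in genotype frequencies. Genotypes required ≥ 100 starting reads, and estimates < 0.5 were set to 0.5.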
row,Variant,yeast fitness
1,GUUCCGUUCGCGUAAUGGUAAGGCGUCUCCCUCCUAAGGAGAAGACUGCGGGUUCGAGUCACGUACGGAACG,0.611
2,GUUCCGUUGGCGUAAUGGUACCGCGUCUUCGUCCUAAGGAGAUGACUGCGGGUUCGAGUCCCGUCCGGAACG,≤ 0.5
3,GUUCCGUUAGCGUAAUGGUAACGCAUCUCCCUCCUAAGGCGAAGAUUGCGGGUUCGAGUCCCGUACGGAACG,0.727
4,GUUCCGUUAGCGUAAUCGUAACGCGUCUCCCUCCUAAGGAGAAGACUGCGGGUUCGAGUCCCGUACGGAACG,0.668
5,GUUCCGUUGGCGUAAUGGUUACGCGUCUCCCUCAUAAGGAGAAGACUGCGGGUUCGAGACCCGUACGGAACG,0.538
6,GUUCCGUUGGCGUAAUGGUAACGCGUCUCUCUCUUAUGGAGAAGACUGCGGGUUCGAGCCCCGUAUGGAACG,0.565
7,GUUCCGUUGGCGUACUGGCAACGCGUCUCCCUCCUACGGAGAAGACUGCGAGUUCGAGUCCCGUACGGAACG,≤ 0.5
8,GUUCCGUUGGCGUAAUGGUAACACGUCUCCCUCCUAAGGAGAAGACUGCGGGUACGAGUCCCGUACGGAACG,0.605
9,GUUCCAUUGGCGUAAUGGUAACGCGUCUCCCUCCUAAGGAGAAGACUGCCGGUUCGAGUCCCGUACGGAACG,0.629
10,GUUCCGUUGGCGUGAAGGUAACGCGUCUCCCUACUAAGGAGAAGACUGCGGGUUUGAGUCCCGUACGGAACG,0.67
11,GUUCCGUUGGCGUAAUGAUAACGCGUCUUCCUCCCAAGGAGAAGACUGCGGCUUCGAGUCCCGUACGGAACG,≤ 0.5
12,GUUCCGUUGGCGUAAUGCUAACGCGUCUCCGUCCUCAGGAGAAGGCUGCGGGUUCGAGUCCCGUGCGGAACG,0.595
13,GUUCCGUUGGCGUCAUGGCAACGCGUCUCCCUCCUAAGGAGACCACUACGGGUUCGAGACCCGCAUGGAACG,≤ 0.5
14,GUUCCGUUGGCGUAAUGGUAGCGCGUCUCCCUCCUAAGGAGUAGACUGCGGGUUCGUGUCCUGUACGGAACG,≤ 0.5
15,GUUCCGUUGGCGUAAUGGUAACGCGUCUCCCACCUAAGGAGAGGACUGCGGGAUCGAGUCCCGUACGAAACG,≤ 0.5
16,GUUCCAUUGGCGUAAUGGUAAGGCGUCUCCCUCCUAAGGAGCAGACUGCGGGUUCGAGUCCUGUACGGAACG,≤ 0.5
17,GUUCCGUUGGCGUAAUGGUAACGCGUCUCCCUCCUAAGGAGAAGACUGCGGGAUCGAGUCCCGUUCGGAACG,0.601
18,GUUCCGUUGGUGUAAUGGUCACGCGUCUGCCUCCUAAGGAGAAGACUGCGGGUUCCAAUCCCGUACGGAACG,0.693
19,GUACCGUUGGCGUAAUGGUAACGCGUCUCCCUCCUAGGGAGAAGACUGCGGGUUCGAGUCCCGUACGGAACG,0.887
20,GUUCCGUUGGCGUAAUGGUAACGCGUCUCCCUCCUAAGGAGACGACUGCCGGUUCGAGUCCCGUACGGAACG,0.593
21,GCACCGUUGGCGUAAUGGUAACGAGUUUCCCUCCUAAGGAGGAGACUGCGGGUUCCAGUCCCGUAUGGAACG,≤ 0.5
22,GUUCCGCUGGGGGAAUGGUAACGCGUCUCUCUCCUAAGGAGAAGACUGCGGGUUCGAGUCCCGUACGGACCG,≤ 0.5
23,GUCCCGUUGGCGUAAUGGUAACGCGUCUCCCUCCUAAGGAGAAGACUGGGGGUUCGAGACCCGUACGGAACG,≤ 0.5
24,GUCCCGUUCGCGUAAUGGUAACGCGUCUCCCUCCUAAGGAGAAGACUGCGGGUUCGAGUCCCGUACGGAUCG,≤ 0.5
25,GUUGCGUUGGCGUAAUGGUAACGUGUCUCCCUCCUAAGGAGAAGACUGCGGGUUCGAGUCCCGUACGGUACG,0.652

row,Variant,yeast fitness
1,GUUCCCUUGGCGUAAUGGUAACGCAUGUCCCUCCUAAGGAGAAGACUGCGGGUUCGUGUCCCGUACGGAACG,≤ 0.5
2,GUUCCGUUGGCGUAAUGGUAACGCGUCUCCCUCCUAAGGAGAAGACUGCGGGUUCGAGUCCCCUAUGGAACG,0.666
3,GUUCCGUUGGCGUAAUGGUAACGCGUCUCCCUCCUAAGGAGCAGACUGCGGGUUCGAGUCCCGUUCGGAACG,0.784
4,GUUCGGUUGGCGUAAUGGUAAUGCGUUUCCCUCCUAAGGACAAGACUGCGGGUUCGCGUCCCGUACGGAACG,0.542
5,GUUCCGUUAGCGUAAUGGUAACGUGUCUCCCUCCUAAGGUGAAGACUGCGGGUUCGUGUCCCGUACGGAACG,0.514
6,GUUCCGUUGGCGUAAUGGUAACGCGGCUCCCUCCUAAGGAGAAAACUGCGGGUUCGAGUCCCGUACGGUACG,0.673
7,GUUCCGUUGGCGUAAUGGUAACGCGUCUCCCUUCUAAGGAGAAGACUGCGGGUUCGACUCCAGUAGGGAACG,≤ 0.5
8,GAUCCGUUGGGGUAAUGGUAACGCGUCUCCCUCCUAAGGUGAAGACUGCGGGUUCGAGUCCCGUACGGAACG,0.544
9,GUUCCGUUGGCGUACUGGUAACGCGUCUCCGUGCUAAGGAGAAGACUGCGGGUUUGAGUCUCGUACGGAACG,0.504
10,GCUCCGUUGGCGUAAUGGUAACGCGUCUCCCUCCUAAGGCGAAGACUACGGGUUCGAGUCCCGUACGGAACG,0.751
11,GUUCCGUUGGCGUAAUGGUAACGCGUCUCCCUCCUAAAGAGAAGACCACGGGUUCGAGUCCCGUACGGAACG,0.542
12,GUUGCGUUGGCGUAAUGGUAAGGCGUCUACCUCCUAAGGAGAAGACUGCGGGUUCGAGUCCCGUCCGGAACG,≤ 0.5
13,GUUCCGUCGGCGUAAUGGUAACGCGUCACCCUCCUAAGGAGAAGAGUGCGGGUUAGAGUCCCGUACGGAACG,0.731
14,GUUCCGUUGGCGUAAUGCUAACGUGUCUCCCUCCUAAGGAGACGAUUGCGGGUUCGAGUCCCCUAUGGAACG,≤ 0.5
15,GUUCCGUUGGCGUAAUCGUAACGCGUCUCCCUCCUAAGGAGAAGACUGCGGGUUGGAGUCCCGUACAGCACG,≤ 0.5
16,GUUCCGUUGGCGUAAUGGUAACCCGUCUCCCUCCUAAGGAGAAGGCUGCGGGUUCGAGUCCCGUACGGAACG,0.773
17,GUUCGGUUGGCGUAAUGGUAACGCGUCUCCCUCCUAAGGAGAAGACUGCGGAUUCGAGUCCCGUGCGGAUCG,≤ 0.5
18,GUUCCGUUGGCGUAAUGGUAACGCGUCCCCCUCCUAAGGGGAAGACUGCGCGUUCGAGUCCCGUUCGGAACG,0.545
19,GCUCCGUUGGCGUAAUGGUAACGCGUCUCCCUCCUAAGGAGAAGACUGCGGGUUCGAGUCCCCUACGGAACG,0.747
20,GUUCUGUUGGCGUAAUGGUAACGCGUCUCCCCCCUAAGGAGAAGGAUGCGGGUUCGAGUCCCGUACGGAACG,0.602
21,GAUCCGUUGGCGUAAUGGUAAGGCGUCUCCCUCCUAAGGAGAAGACUGCGGGUUCGAGUCCCGUACGGAACG,0.888
22,GUUACGUUGGCGACAUGGUAACGCGUCUCCCUCCUAAGGAGAUGACUGCGGGUUCGAGUCCCGUACGGAACG,0.601
23,GUUCCGUUGGCGUAAUGGUAGCGCGACUCCCUCCUAAGGAGAAGACUGCGGGUUCGAGUCCCGUCCGGAACG,0.527
24,GUUCCGUUGGCGUAAUGGUAACGCGUCUCCCUCCUAAGGAGAACACUGCGGGUUCGAGUCCCGUACGCAACG,0.81
25,GUUCCGUUGGCGUAAUGGUAAUGCGUCUCCCUCCUGAGGAGAAGACUGCGGGUUAGAGUCCCGUACGGAACG,≤ 0.5

row,Variant,yeast fitness
1,GUUACGUUGGCGUUAUGGUCACGCGUCGCCCUCCUAAGGAGAAGACUGCGGGUUCGAGUCUAGUACGGAACG,≤ 0.5
2,GUUCCGUUGGCGUAAUCCUAACGCGUCUCCCUCCUAAGGAGAAGACUGCGAGUUCGAGUCCCGUACGGAACG,≤ 0.5
3,GUUCCGUUGGCAUAAUGGUAACGCGUCUCCCUCCUAAGGCGAAGACUGCGGGUUCGAGUCCCGGACGGAACG,≤ 0.5
4,GUUCCGUUGGCGUAAUGGUAACGCGUCUGCCUCCUAAGGAGAAGACUGCGGGUUCGAGUCUCGUACGGAACG,0.685
5,GGUCCGUUGGCGUAAUGGUAACGCGUCUCCCUCCUAAGGAGAAGACUGCGGGUUCGCGUCCCGUACGGAACG,0.533
6,GUUCCGUUGGCGUAAUGGUAACGCGUCUCCCUCCUAAGGAGAAGACUGGGGGUUCGAGUGCCGUACGGAACG,0.64
7,GUUCCGUUGGCGUAUUGGUAACGCGUCUCCCUCCUUAGGUGAAGACUGCGGGUUCGAGUCCCGUACGCAACG,0.643
8,GUUCCGUUGGCGUUAUGGUAUCGCGUCUCCCGCCUAGGGAGAAGGCUGCGGGUUAGAGUCCCGUACGGAACG,≤ 0.5
9,GUUCCGUUGGCGUAAUCGUAACGCGUCUCCCUGCUAAGGAGAAGACUGCGGGUUCGAGUCCCGUACGGAACG,0.534
10,GUUCCGUUGGCCUAAAGGUAACCCGUCUACCUCCUAAGGAGAAGCCUGCGGGUUCGAGUCCCGUACGAAACG,0.748
11,GAUCCGUUGGGGUAAUGGUAACGCGUCUCCCUCCUAAGGAGAAGACUGAGGGUUCGAGUCCCGUACGGAGCG,≤ 0.5
12,GUUCGGUUGGCGUAAUGGUAACGCGUCUCCCUCGUAAGGAGAAGACUGCGGGUUCGAGUCCGGUACGGAACG,0.59
13,GUUCGGUUGGCGUAAUCGUAACGCGUCUCCCUCCUAAGGAGAAGACAGCGGGUUAGAGUCCCGUACGAAACG,0.562
14,GUUACGUUGGCGUAAUAGUAGCGGGUCUCCCUCCUAAGGAGAAGACUGCGGGUUCGAGUCCCGUACAGAGCG,≤ 0.5
15,GUUCCGUUGGCGUAAUGGUAACGCGUCUCCCUCCUAAGAAGAAGAAUGCGGGUUCGAGUCCCGUACGGAACG,1.01
16,GUUCCGUUGGCGUAAUGGUAACGCGUUUCCCUGCUAAGGAGAGGCCUGCGGGUUAGAGUCCCGUACGGAACG,≤ 0.5
17,GUUCCGUUGGCGUAAUGGUAGCGCGUCUCCCUCCUAAGGAGAAGACUGCGAGUUCGAGUCCCGUACGGAACG,0.836
18,GUUUCGUUGGCGUAAUGGUAAUGCGUCUCCCUUCUAAGGAGCAGACUGCGGGUUCGAGUCCCGUACGGAACG,0.668
19,GUUCGGUUGGCGUAAUGGCAACGCAUCUCCCUCCUAAGGAGAAGACUGCGGGUUCGAGUCCCGUACGGAACG,0.716
20,GUUCCGUUGCCGUAAUGGUAACGCGUCUCCCUCGUAAGGAGAAGACUGUGGGUUCGAGUCCCGUACGGAACG,≤ 0.5
21,GUUCGGAUGGCGUACUGGUAACGCGUCACCCUCCUAAGGAGAAGACUGCGGGUUCGAGUCCCGUACGGAACG,≤ 0.5
22,GUUCCGUUGCAGUAAUGGUAACGCGUCUCCCUCCUACGGAGAAGACUGGGGGUUCGAGUCCUGUACGGAACG,≤ 0.5
23,GUUCCGUUGGCGUUAUGGUAACGCGUCUCCCUCCUAAGGAGAAGACUGCGGGUUCGAGUCCCGUACGGACCG,0.596
24,GUUCCGUUGGCGUAAAGGUAACGCGUCUCCCUCCUAAGGAGAAGACUGCGGGUUCGCGUCCCGUAUGGCACG,≤ 0.5
25,GUUCCGUUGGCGUAAUGGUAACACGUCUCCCUCCUGAGGAGAAGACUGCGGGUUCGAGUCCCGUACGGAACG,0.668
